# Source: ChEMBL document CHEMBL3813617, “An alternative route to the arylvinyltriazole nucleosides” (Bioorg Med Chem Lett, 2016)
# Activity calls are given as the source filed them. The calls are words filed in the database; no cut-off is given here.
# Assays:
# Vero = assay: Antiviral activity against Influenza A H5N1 virus (A/duck/Novosibirsk/56/05) infected in African green monkey Vero cells assessed as reduction of virus-induced cytopathic effect; format: functional, cell-based; conditions: Influenza A virus (A/duck/Novosibirsk/56/2005(H5N1))
# [1] = Cytotoxicity against African green monkey Vero E6 cells up to 2 mM; format: cell-based; conditions: chlorocebus sabaeus
# [2] = Cytotoxicity against African green monkey Vero E6 cells; format: cell-based; conditions: chlorocebus sabaeus
# In short: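 Cytotoxicity measured in Vero cells, […]; CC50 derived.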
# Human alphaherpesvirus 1 = assay: Antiviral activity against Herpes simplex virus type 1 L2 infected in African green monkey Vero E6 cells assessed as reduction of virus-induced cytopathic effect; format: functional, organism-based; conditions: Human alphaherpesvirus 1, L2, Vero
# Hepatitis C virus = assay: Antiviral activity against Hepatitis C virus infected in African green monkey Vero cells assessed as reduction of virus-induced cytopathic effect; format: functional, organism-based, Hepacivirus hominis
Compound,Activity (Vero),Activity [1],CC50 [2],IC50 (Human alphaherpesvirus 1),IC50 (Hepatitis C virus)
NC(=O)c1nc(/C=C\c2ccc(C(F)(F)F)cc2)n([C@@H]2O[C@H](CO)[C@@H](O)[C@H]2O)n1,inactive,Non-toxic,–,–,–
NC(=O)c1nc(/C=C/c2ccc(F)cc2)n([C@@H]2O[C@H](CO)[C@@H](O)[C@H]2O)n1,inactive,–,3.4 µM,–,–
NC(=O)c1nc(/C=C/c2cccc(F)c2)n([C@@H]2O[C@H](CO)[C@@H](O)[C@H]2O)n1,inactive,Non-toxic,–,6.9 µM,–
NC(=O)c1nc(/C=C/c2ccccc2F)n([C@@H]2O[C@H](CO)[C@@H](O)[C@H]2O)n1 (mixture of isomers),inactive,Non-toxic,–,–,–
NC(=O)c1nc(/C=C\c2ccc(F)cc2)n([C@@H]2O[C@H](CO)[C@@H](O)[C@H]2O)n1,inactive,Non-toxic,–,–,–
NC(=O)c1ncn([C@@H]2O[C@H](CO)[C@@H](O)[C@H]2O)n1 [RIBAVIRIN],–,–,0.3 µM,10 µM,–
NC(=O)c1nc(/C=C\c2cccc(F)c2)n([C@@H]2O[C@H](CO)[C@@H](O)[C@H]2O)n1,inactive,Non-toxic,–,–,–
NC(=O)c1nc(/C=C/c2ccc(C(F)(F)F)cc2)n([C@@H]2O[C@H](CO)[C@@H](O)[C@H]2O)n1,–,–,–,–,0.09 µM
